Source: PubChem
OXTR potentiate – potentiates the human oxytocin receptor response; activation, % at 3 µM; actives 0.061% (n = 320,000); AID 2445; CHO-OTR cells, Fluo-8 calcium fluorescence, potentiator mode; 0% = oxytocin EC15, 100% = EC100;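 active = activation above that plate's cutoff, the mean activation of tested compounds plus 3 SD, cut at about 6.6% in these data, passing the limit was not always enough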;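 note: 100% uses oxytocin at 75 nM as the full agonist control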
Target sequence (P30559 whole entry, looked up): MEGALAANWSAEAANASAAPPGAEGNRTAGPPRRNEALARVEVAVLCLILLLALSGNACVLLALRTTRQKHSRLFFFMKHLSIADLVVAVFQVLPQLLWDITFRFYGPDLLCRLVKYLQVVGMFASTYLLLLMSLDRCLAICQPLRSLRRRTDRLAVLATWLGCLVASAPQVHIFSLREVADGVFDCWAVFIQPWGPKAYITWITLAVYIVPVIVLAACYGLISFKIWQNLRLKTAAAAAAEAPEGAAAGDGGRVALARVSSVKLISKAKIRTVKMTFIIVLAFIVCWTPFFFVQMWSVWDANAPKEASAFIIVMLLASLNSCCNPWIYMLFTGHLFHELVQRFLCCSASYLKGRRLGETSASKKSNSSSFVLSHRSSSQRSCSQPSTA
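Replication – single well per compound, singlicate · Assay system – CHO cell line stably expressing human OTR · Timing – 6 min pre-incubation, 100 s read · Measure – normalized max/min fluorescence ratio, % activation · Doses – 3.0 µM, one dose · Detection – Fluo-8 calcium dye fluorescence · Probe or stimulus – oxytocin near EC15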
TRPN1 ag – agonists of zebrafish TRPN1 channel | HEK293 zebrafish TRPN1-YFP, Fluo-8 calcium fluorescence; 100% = response to 87 µM carbachol | activation, % at 3 µM | actives 0.18% (n = 220,000) | AID 1424;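 active = activation above its plate's cutoff, the mean activation of test wells on that plate plus 3 SD, cut at about 19% in these data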;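 note: 0% = DMSO alone and 100% = 87 µM carbachol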
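Material: zebrafish TRPN1-YFP in HEK293 cells. Doses: one dose of 3 µM, 0.3% DMSO. Incubation: dye 1 h 37 °C plus 30 min RT. Measured by: intracellular calcium fluorescence with Fluo-8.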
TRPML3 ag – activates the human TRPML3 channel; Q8TDD5; HEK293 TRPML3-YFP, Fluo-8 calcium fluorescence; 100% = the carbachol control signal; activation, % at 3 µM; actives 0.29% (n = 220,000);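 active = activation above its plate's cutoff, the mean activation of the plate's test wells plus 3 SD, cut at about 12% in these data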;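 note: 0% = DMSO only wells and 100% = carbachol wells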
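Test system – HEK293 line with stable expression of human TRPML3-YFP channel · Control set – carbachol 87 µM final as high control (100%), DMSO as low control (0%) · Signal – Fluo-8 calcium dye fluorescence, ex 470-495, em 515-575 nm · Incubation – 1-h 37 °C dye load, 5-s basal, 120-s post-compound reads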
V1aR counter – activates human V1a receptor in oxytocin agonist counter-screen; activation, % at 3 µM; CHO-V1R cells, Fluo-8 calcium fluorescence, agonist mode; 0% DMSO, 100% 3 nM vasopressin; actives 0.25% (n = 320,000); P37288; AID 2797;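 active = activation above the mean activation of all tested compounds plus 3 SD, per screening run, cut at about 20% in these data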;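 note: signal is peak over basal fluorescence ratio across a 100 second FLIPR read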
OXTR ag – human OXTR agonism. P30559. CHO-OTR cells, Fluo-8 calcium fluorescence; normalized: DMSO 0%, oxytocin 100%. activation, % at 3 µM. actives 0.32% (n = 320,000). AID 2435;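 active = activation above the mean of all tested compounds plus 3 SD, cutoff set per screening run, cut at about 20% in these data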;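 note: peak over basal fluorescence ratio from a 100 s FLIPR kinetic read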
The depositor's hits bear a star; / = not tested or not shown. The list is not random: actives were taken first. Their share in the collection is about 0.55%.

SMILES | OXTR potentiate | TRPN1 ag | TRPML3 ag | V1aR counter | OXTR ag
CCC(C)(C)C(=O)Nc1ncc(S(=O)(=O)c2ccc([N+](=O)[O-])cc2)s1 | -23 | 12 | 11 | 22* | 33*
COc1ccc(CNc2nc3ccccc3n2C)c(OC)c1 | 1 | 0 | 0 | 4 | 4
CCC(C)(C(=O)NC1CCCCC1)N(C(=O)Cc1cccs1)c1ccccc1 (stereo not drawn) | -12 | -1 | -1 | 18 | 23*
Cc1ccc(C2C(C(=O)c3cccs3)=C(O)C(=O)N2c2nnc(C)s2)cc1 (stereo not drawn) | 0 | 42* | 22* | 13 | 8
O=C(C1Cc2ccccc2CN1S(=O)(=O)c1ccc(F)cc1)N1CCOCC1 (stereo not drawn) | -1 | 0 | 7 | -1 | -1
O=C(OCC#CCSc1nnc(-c2cccc3ccccc23)o1)c1cccc2[nH]ccc12 | -2 | / | / | 1 | 1
CCCc1ccc(C(=O)NC(=O)c2ccccc2O)cc1 | -17 | 20* | 11 | 11 | 19
COc1cccc(CNS(=O)(=O)c2ccc3c(c2)N(C(C)=O)CCO3)c1 | -4 | / | / | 4 | 2
O=C(Nc1ccc(S(=O)(=O)Nc2ccccc2)cc1)c1ccc(CN2CCOCC2)cc1 | -16 | 20* | 7 | 10 | 9
CCCc1nnc(NC(=O)CN2C(=O)c3ccccc3C2=O)s1 | -5 | 0 | 0 | 1 | 2
CN(Cc1ccccc1)C(=O)COC(=O)CCC(=O)c1ccc(F)cc1 | -2 | / | / | 3 | 3
C#CCOCCOCCOCCNc1nc(N2CCOCC2)nc(N2CCN(C(=O)CCCCCCCCCCNC(=O)[C@@H]([C@H](C)CC)n3cc(CCCCCN)nn3)CC2)n1 | 1 | / | / | 0 | 0
Cn1c(=O)c2c(ncn2CCOc2cccc(Br)c2)n(C)c1=O | -10 | / | / | 8 | 5
Cc1ccccc1N1C(=O)c2cccc3c(N(C)CCO)ccc(c23)C1=O | -15 | 26* | 18* | 24* | 25*
CN(C)/C=N/C(=S)Nc1ccc(Cl)cc1Cl | -7 | 0 | 0 | 0 | 14
CCN1C(=O)c2cccc3c(S(=O)(=O)Nc4ccccc4OC)ccc1c23 | -19 | 46* | 123* | 11 | 11
NC(=O)NC(CC(=O)NNC(=O)c1cccs1)c1ccc(Cl)cc1 (stereo not drawn) | 1 | / | / | 1 | 1
CCC(NC(=O)Nc1nnc(C(F)(F)F)s1)(C(F)(F)F)C(F)(F)F | -11 | 26* | 23* | 12 | 12
O=C(COC(=O)c1ccccc1)Nc1ncc([N+](=O)[O-])s1 | -10 | / | / | 7 | 11
O=C(Nc1nnc(-c2ccccc2Cl)o1)c1nc2ccccc2s1 | -10 | 89* | 95* | 58* | 50*
COc1cc(/C=C2\S/C(=N/S(=O)(=O)c3ccc(C)cc3)NC2=O)c([N+](=O)[O-])cc1OC | 1 | 1 | 0 | -1 | -1
CC(C)C[C@H]1CN=C(Nc2ccccc2)N1CCc1ccc(F)cc1 | -18 | / | / | 59* | 44*
COc1ccc(C(=O)NNC(=S)NC(=O)C(C)(C)C)cc1 | -12 | 41* | 17* | 81* | 78*
N=c1n(Cc2ccc(Cl)cc2)c2ccccc2n1CC(O)COc1ccccc1 (stereo not drawn) | -14 | 2 | 1 | 25* | 37*
CCOC(=O)NC(NCc1ccccc1Cl)(C(F)(F)F)C(F)(F)F | -16 | 0 | 1 | -1 | -3
SMILES | OXTR potentiate | TRPN1 ag | TRPML3 ag | V1aR counter | OXTR ag
O=C(COc1ccc(-c2nnco2)cc1)NCc1ccccc1Cl | -1 | -1 | -1 | 0 | 1
CCc1ccc(NC(=O)C(CC)c2ccccc2)cc1 (stereo not drawn) | -8 | 19 | 11 | 35* | 27*
O=C1C(Cl)=C(NC2CCCCC2)C(=O)N1Cc1ccccc1 | -16 | -1 | 1 | 0 | -3
O=C(COC(=O)c1cccc(OC(F)F)c1)Nc1cccc(S(=O)(=O)N2CCCC2)c1 | -9 | / | / | 4 | 8
Cn1cc(-c2ccccc2C(N)=O)c(=O)c2cc(Cl)ccc21 | 2 | 0 | 0 | 1 | 1
CCOc1cc(CNCCc2ccc(S(N)(=O)=O)cc2)ccc1OCc1ccc(Cl)cc1 | -23 | 7 | 6 | 27* | 37*
CCOc1ccccc1-n1c(SC(C)C(=O)NCC2CCCO2)nc2ccccc2c1=O (stereo not drawn) | 3 | / | / | 0 | -1
Cc1ccc(Cn2nnc(C(=O)Nc3cc(C)ccc3C)c2N)cc1 | -9 | 5 | 4 | 23* | 20*
COc1ccccc1NC(=O)CON=C(N)CC(=O)NC1CCCCC1 | -4 | / | / | 4 | 4
O=C(/C=C/c1ccc(S(=O)(=O)N2CCOCC2)cc1)NC(CO)C(O)c1ccc([N+](=O)[O-])cc1 (stereo not drawn) | -4 | / | / | 0 | 0
Cc1cnc(NC(=O)CSc2ncc(-c3ccccc3)n2Cc2ccco2)s1 | -34 | 17 | 10 | 30* | 26*
N=c1oc2c3c4c(cc2cc1C(=O)Nc1ccccc1)CCCN4CCC3 | -21 | 3 | 1 | 60* | 112*
CN(C)S(=O)(=O)c1ccc(N2CCCC2)c(C(=O)Nc2ccc(F)cc2F)c1 | -10 | / | / | 2 | 0
Cc1ccc(NC(=O)Nc2cccc([N+](=O)[O-])c2)cc1F | -13 | 23* | 12* | 8 | 16
N#Cc1cc2nc(O)c(O)nc2cc1[N+](=O)[O-] | -7 | / | / | -1 | 0
CN(C)c1ccc(/C=C2\N=C(C(C)(C)C)OC2=O)cc1 | -13 | / | / | 1 | -1
Cn1cccc1C(=O)OCC(=O)N1CCN(c2ccccc2)CC1 | 2 | / | / | 2 | 1
CCOC(=O)c1ccc2c(c1)N(CC)/C(=C\C=C1/SC(=S)N(CC)C1=O)N2CC | / | 0 | 0 | / | /
CCCCCCn1c(=O)[nH]c2nc3cc(N)c(C)cc3nc2c1=O | / | 42* | 15* | / | /
CN1C(=CC=C2C=C(I)C(=O)C(I)=C2)C(C)(C)c2ccccc21 | / | 8 | 2 | / | /
CCCn1c(=O)c(C(=O)NNC(=O)c2ccccc2Cl)c(O)c2ccccc21 | -16 | / | / | 30* | 40*
COc1cc(OC)c2c(-c3ccccc3)cc(=O)oc2c1C(CCN1CCCC(C)C1)c1ccc(N(C)C)cc1 (stereo not drawn) | 0 | / | / | 1 | 4
Oc1c(C=Nc2cccc3cccnc23)sc2ccccc12 | -25 | 12 | 9 | 65* | 48*
COc1ccccc1-n1c(=O)oc2ccc(Cl)cc2c1=O | -20 | 24* | 12* | 12 | 12
CC(C)=CCC[C@](C)(O[C@@H]1O[C@H](CO[C@@H]2O[C@H](CO)[C@@H](O)[C@H](O)[C@H]2O)[C@@H](O)[C@H](O)[C@H]1O)C1CC[C@]2(C)C1C(=O)CC1[C@@]3(C)CC[C@H](O[C@H]4O[C@@H](CO)[C@H](O)[C@@H](O)[C@@H]4O)C(C)(C)C3CC[C@]12C (stereo partly drawn) | -2 | / | / | 1 | 1
CC(=O)N1CCN(c2ccc(NC(=O)c3ccc(Cl)c([N+](=O)[O-])c3)cc2)CC1 | -11 | / | / | 8 | 1
CC(C)(C)C(=O)/C=c1\s/c(=C\c2ccc(-c3ccc([N+](=O)[O-])cc3)o2)c(=O)n1CC(=O)NC(N)=O | -8 | 31* | 16* | 47* | 36*
